Reference: ChEMBL document CHEMBL2062426 (J Med Chem, 2012)
Each block holds one compound with its values, some of them ahead of it.

Tests used:
[1] = Octanol-water partition coefficient, log D of the compound after 1 min by gamma-counting at pH 7.4; assay type: physicochemical
Procedure, shortened: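 About 20 kBq of tracer was shaken for 1 min at room temperature in 0.5 mL PBS pH 7.4 with 0.5 mL 1-octanol, then centrifuged (3000 rpm, 2 min). Triplicate 100 μL samples of each phase were γ-counted. log D7.4 is log(cpm octanol/cpm PBS), from two independent experiments in triplicate, given as mean ± SD.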

Serum [2] = experiment: Metabolic stability in human serum at 5 MBq up to 120 mins by radio-HPLC analysis; assay type: ADME, cell-free; details: 2 h
Procedure, shortened: (§1)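 The PBS-formulated 18F tracer (20 μL, 5 MBq) was added to 200 μL human serum and incubated at 37 °C. Samples of 20 μL were taken at 10, 20, 30, 60, 90 and 120 min, quenched in methanol/CH2Cl2 1:1 and centrifuged 2 min. The organic layer was analysed by radio-HPLC (C18; 30% CH3CN/0.1% TFA for 15 min, then gradient).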

Serum [3] = experiment: Drug metabolism in human serum at 5 MBq up to 120 mins by radio-HPLC analysis; assay type: ADME, cell-free; details: 2 h; procedure, shortened: as §1
Serum [4] = experiment: Drug metabolism in mouse serum at 5 MBq up to 120 mins by radio-HPLC analysis; assay type: ADME, cell-free; details: 2 h
Procedure, shortened: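 Serum stability was repeated in mouse blood serum at 37 °C, with analysis by radio-HPLC.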

Kidney [5] = experiment: Tmax in C57/Bl6 mouse kidney at 250 kBq/g bodyweight, iv administered as bolus dose by PET scanning; assay type: ADME, organism-based; details: in vivo
Procedure, shortened: (§2)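 Adult C57/Bl6 mice given the 18F tracer by intravenous injection. List-mode PET data acquired for 120 min on a high-resolution small-animal scanner and reconstructed into dynamic frames iteratively. Organ volumes of interest were drawn on co-registered CT. Uptake is counts per mL in the VOI divided by total counts in the mouse ×100 (% ID/mL).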

Kidney [6] = experiment: Half life in C57/Bl6 mouse kidney at 250 kBq/g bodyweight, iv administered as bolus dose by PET scanning; assay type: ADME, organism-based; details: in vivo; procedure, shortened: as §2
Liver [7] = experiment: Tmax in C57/Bl6 mouse liver at 250 kBq/g bodyweight, iv administered as bolus dose by PET scanning; assay type: ADME, organism-based; details: in vivo; procedure, shortened: as §2
Liver [8] = experiment: Half life in C57/Bl6 mouse liver at 250 kBq/g bodyweight, iv administered as bolus dose by PET scanning; assay type: ADME, organism-based; details: in vivo; procedure, shortened: as §2
Mus musculus = experiment: Drug metabolism in C57/Bl6 mouse assessed as defluorination at 250 kBq/g bodyweight, iv administered as bolus dose up to 120 mins by PET scanning; assay type: ADME, organism-based; details: in vivo, 2 h; procedure, shortened: as §2
Brain = experiment: Drug uptake in C57/Bl6 mouse brain at 250 kBq/g bodyweight, iv administered as bolus dose up to 120 mins by PET scanning; assay type: ADME, organism-based; details: in vivo, 2 h; procedure, shortened: as §2
[9] = Drug uptake in C57/Bl6 mouse myocardium at 250 kBq/g bodyweight, iv administered as bolus dose up to 120 mins by PET scanning; assay type: ADME, organism-based; details: in vivo, 2 h; procedure, shortened: as §2
Lung = experiment: Drug uptake in C57/Bl6 mouse lungs at 250 kBq/g bodyweight, iv administered as bolus dose up to 120 mins by PET scanning; assay type: ADME, organism-based; details: in vivo, 2 h; procedure, shortened: as §2
Muscle tissue [10] = experiment: Drug uptake in C57/Bl6 mouse muscle at 250 kBq/g bodyweight, iv administered as bolus dose up to 120 mins by PET scanning; assay type: ADME, organism-based; details: in vivo, 2 h; procedure, shortened: as §2
[11] = Metabolic stability in iv dosed ICR CD1 mouse muscle assessed as compound remaining after 30 mins by gamma-counting based HPLC analysis; assay type: ADME, organism-based, Muscle tissue; details: read-out: Stability
Procedure, shortened: (§3)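 Three 10-month-old female ICR (CD1) mice received about 11.1 MBq tracer by tail vein and were killed 30 min pi. Plasma was taken from blood by centrifugation, and urine was collected. Muscle, kidney and liver were homogenized in 1% SDS/PBS and extracted with acetonitrile/acetic acid. Supernatants were γ-counted, %ID/g was computed against a dose aliquot, and samples were run on C18 radio-HPLC with an acetonitrile/water gradient in 0.05% TFA.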

Kidney [12] = experiment: Metabolic stability in iv dosed ICR CD1 mouse kidney assessed as compound remaining after 30 mins by gamma-counting based HPLC analysis; assay type: ADME, organism-based; details: in vivo, 0.5 h; procedure, shortened: as §3
Liver [13] = experiment: Metabolic stability in iv dosed ICR CD1 mouse liver assessed as compound remaining after 30 mins by gamma-counting based HPLC analysis; assay type: ADME, organism-based; details: in vivo, 0.5 h; procedure, shortened: as §3
Plasma [14] = experiment: Metabolic stability in iv dosed ICR CD1 mouse plasma assessed as compound remaining after 30 mins by gamma-counting based HPLC analysis; assay type: ADME, organism-based; details: in vivo, 0.5 h; procedure, shortened: as §3
[15] = Metabolic stability in iv dosed ICR CD1 mouse urine assessed as compound remaining after 30 mins by gamma-counting based HPLC analysis; assay type: ADME, organism-based; details: in vivo, 0.5 h; procedure, shortened: as §3
Muscle tissue [16] = experiment: Drug metabolism in iv dosed ICR CD1 mouse muscle assessed as radiometabolite 1 level after 30 mins by gamma-counting based HPLC analysis; assay type: ADME, organism-based; details: in vivo, 0.5 h; procedure, shortened: as §3
Kidney [17] = experiment: Drug metabolism in iv dosed ICR CD1 mouse kidney assessed as radiometabolite 1 level after 30 mins by gamma-counting based HPLC analysis; assay type: ADME, organism-based; details: in vivo, 0.5 h; procedure, shortened: as §3
Liver [18] = experiment: Drug metabolism in iv dosed ICR CD1 mouse liver assessed as radiometabolite 1 level after 30 mins by gamma-counting based HPLC analysis; assay type: ADME, organism-based; details: in vivo, 0.5 h; procedure, shortened: as §3
Plasma [19] = experiment: Drug metabolism in iv dosed ICR CD1 mouse plasma assessed as radiometabolite 1 level after 30 mins by gamma-counting based HPLC analysis; assay type: ADME, organism-based; details: in vivo, 0.5 h; procedure, shortened: as §3
[20] = Drug metabolism in iv dosed ICR CD1 mouse urine assessed as radiometabolite 1 level after 30 mins by gamma-counting based HPLC analysis; assay type: ADME, organism-based; details: in vivo, 0.5 h; procedure, shortened: as §3
Muscle tissue [21] = experiment: Drug metabolism in iv dosed ICR CD1 mouse muscle assessed as radiometabolite 2 level after 30 mins by gamma-counting based HPLC analysis; assay type: ADME, organism-based; details: in vivo, 0.5 h; procedure, shortened: as §3
Kidney [22] = experiment: Drug metabolism in iv dosed ICR CD1 mouse kidney assessed as radiometabolite 2 level after 30 mins by gamma-counting based HPLC analysis; assay type: ADME, organism-based; details: in vivo, 0.5 h; procedure, shortened: as §3
Liver [23] = experiment: Drug metabolism in iv dosed ICR CD1 mouse liver assessed as radiometabolite 2 level after 30 mins by gamma-counting based HPLC analysis; assay type: ADME, organism-based; details: in vivo, 0.5 h; procedure, shortened: as §3
Plasma [24] = experiment: Drug metabolism in iv dosed ICR CD1 mouse plasma assessed as radiometabolite 2 level after 30 mins by gamma-counting based HPLC analysis; assay type: ADME, organism-based; details: in vivo, 0.5 h; procedure, shortened: as §3
[25] = Drug metabolism in iv dosed ICR CD1 mouse urine assessed as radiometabolite 2 level after 30 mins by gamma-counting based HPLC analysis; assay type: ADME, organism-based; details: in vivo, 0.5 h; procedure, shortened: as §3
Muscle tissue [26] = experiment: Drug metabolism in iv dosed ICR CD1 mouse muscle assessed as radiometabolite 3 level after 30 mins by gamma-counting based HPLC analysis; assay type: ADME, organism-based; details: in vivo, 0.5 h; procedure, shortened: as §3
Kidney [27] = experiment: Drug metabolism in iv dosed ICR CD1 mouse kidney assessed as radiometabolite 3 level after 30 mins by gamma-counting based HPLC analysis; assay type: ADME, organism-based; details: in vivo, 0.5 h; procedure, shortened: as §3
Liver [28] = experiment: Drug metabolism in iv dosed ICR CD1 mouse liver assessed as radiometabolite 3 level after 30 mins by gamma-counting based HPLC analysis; assay type: ADME, organism-based; details: in vivo, 0.5 h; procedure, shortened: as §3
Plasma [29] = experiment: Drug metabolism in iv dosed ICR CD1 mouse plasma assessed as radiometabolite 3 level after 30 mins by gamma-counting based HPLC analysis; assay type: ADME, organism-based; details: in vivo, 0.5 h; procedure, shortened: as §3
[30] = Drug metabolism in iv dosed ICR CD1 mouse urine assessed as radiometabolite 3 level after 30 mins by gamma-counting based HPLC analysis; assay type: ADME, organism-based; details: in vivo, 0.5 h; procedure, shortened: as §3
Muscle tissue [31] = experiment: Drug metabolism in iv dosed ICR CD1 mouse muscle assessed as radiometabolite 4 level after 30 mins by gamma-counting based HPLC analysis; assay type: ADME, organism-based; details: in vivo, 0.5 h; procedure, shortened: as §3
Kidney [32] = experiment: Drug metabolism in iv dosed ICR CD1 mouse kidney assessed as radiometabolite 4 level after 30 mins by gamma-counting based HPLC analysis; assay type: ADME, organism-based; details: in vivo, 0.5 h; procedure, shortened: as §3
Liver [33] = experiment: Drug metabolism in iv dosed ICR CD1 mouse liver assessed as radiometabolite 4 level after 30 mins by gamma-counting based HPLC analysis; assay type: ADME, organism-based; details: in vivo, 0.5 h; procedure, shortened: as §3
Plasma [34] = experiment: Drug metabolism in iv dosed ICR CD1 mouse plasma assessed as radiometabolite 4 level after 30 mins by gamma-counting based HPLC analysis; assay type: ADME, organism-based; details: in vivo, 0.5 h; procedure, shortened: as §3
[35] = Drug metabolism in iv dosed ICR CD1 mouse urine assessed as radiometabolite 4 level after 30 mins by gamma-counting based HPLC analysis; assay type: ADME, organism-based; details: in vivo, 0.5 h; procedure, shortened: as §3

logD at 1 min [1]: 0.6 | Stability (Serum [2]): Stable | Drug metabolism (Serum [3]): Not Active | Drug metabolism (Serum [4]): Not Active | Tmax (Kidney [5]): 0.5 min | t1/2 (Kidney [6]): 13 min | Tmax (Liver [7]): 4 min | t1/2 (Liver [8]): 18 min | Drug metabolism (Mus musculus): Not Active | Drug uptake (Brain): Not Active | Drug uptake [9]: Not Active | Drug uptake (Lung): Not Active | Drug uptake (Muscle tissue [10]): Not Active | tissue uptake at 0.5 h [11]: 0.21 %ID/g | Stability (Kidney [12]): 4.6 % ID/g | Stability (Liver [13]): 0.78 % ID/g | Stability (Plasma [14]): 0.29 % ID/g | Stability [15]: 27.86 % ID/g | Drug metabolism (Muscle tissue [16]): 0 % ID/g | Drug metabolism (Kidney [17]): 0.26 % ID/g | Drug metabolism (Liver [18]): 0.12 % ID/g | Drug metabolism (Plasma [19]): 0.17 % ID/g | Drug metabolism [20]: 2.32 % ID/g | Drug metabolism (Muscle tissue [21]): 0 % ID/g | Drug metabolism (Kidney [22]): 0 % ID/g | Drug metabolism (Liver [23]): 0 % ID/g | Drug metabolism (Plasma [24]): 0 % ID/g | Drug metabolism [25]: 0.33 % ID/g | Drug metabolism (Muscle tissue [26]): 0 % ID/g | Drug metabolism (Kidney [27]): 0.21 % ID/g | Drug metabolism (Liver [28]): 1.32 % ID/g | Drug metabolism (Plasma [29]): 0 % ID/g | Drug metabolism [30]: 2.32 % ID/g | Drug metabolism (Muscle tissue [31]): 0 % ID/g | Drug metabolism (Kidney [32]): 0.1 % ID/g | Drug metabolism (Liver [33]): 0.78 % ID/g | Drug metabolism (Plasma [34]): 0 % ID/g | Drug metabolism [35]: 0.33 % ID/g
Compound: COc1ccc(S(=O)(=O)N(Cc2cn(CC[18F])nn2)[C@@H](C(=O)NO)C(C)C)cc1

Tmax (Kidney [5]): 1.5 min | t1/2 (Kidney [6]): 3 min | Tmax (Liver [7]): 2.5 min | t1/2 (Liver [8]): 7 min
Compound: CC(C)[C@H](C(=O)NO)N(Cc1ccccc1)S(=O)(=O)c1ccc(OCC[18F])cc1
